TNAP act hi DEA – activators of human TNAP at high phosphate acceptor concentration | P05186 | purified TNAP, CDP-star luminescence, 1 M DEA, 30 min; stronger effect = higher value; 0 = EDTA background, 1 = DMSO-only activity | activation factor at 20 µM | 200,000 tested, under 10 active;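 active = activation factor at least 2 at 20 µM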
Target sequence (P05186 whole entry, looked up): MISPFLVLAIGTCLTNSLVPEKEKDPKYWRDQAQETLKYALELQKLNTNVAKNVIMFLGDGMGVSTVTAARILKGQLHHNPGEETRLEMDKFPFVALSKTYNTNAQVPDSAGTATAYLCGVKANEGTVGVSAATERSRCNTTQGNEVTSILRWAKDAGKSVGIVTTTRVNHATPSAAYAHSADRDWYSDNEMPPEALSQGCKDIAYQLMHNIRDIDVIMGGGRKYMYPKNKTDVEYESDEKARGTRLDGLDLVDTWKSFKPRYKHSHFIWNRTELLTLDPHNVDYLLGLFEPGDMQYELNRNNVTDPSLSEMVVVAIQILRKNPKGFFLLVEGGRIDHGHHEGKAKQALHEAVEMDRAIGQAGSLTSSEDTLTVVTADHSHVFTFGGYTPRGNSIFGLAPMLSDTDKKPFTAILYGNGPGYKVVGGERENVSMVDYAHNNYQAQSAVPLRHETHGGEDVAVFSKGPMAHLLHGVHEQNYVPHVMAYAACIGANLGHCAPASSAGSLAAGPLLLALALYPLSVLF
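system = human TNAP | amount = enzyme diluted 1/800 final | reagent = 100 µM CDP-star substrate | signal = luminescent substrate turnover signal | dosing = one dose, 20 µM | benchmarks = EDTA negative control, DMSO positive control | measure = activation factor | timing = 30 min reaction, room temperature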
Arbovirus anti – blocks arbovirus infection; arbovirus infection cell-based antiviral screen; inhibition, % at 10 µM; AID 1251; 0.37% of 200,000 active; in the data active = inhibition above about 30%
PKD1 inh – blocks activity of human protein kinase D1; Q15139; PKD1 kinase fluorescence polarization assay; inhibition, % (concentration not given with the values); 0.056% of 200,000 active; in the data active = inhibition above about 50%
TNAP inh noacc – TNAP (human) inhibition, acceptor-free conditions; inhibition, % at 20 µM; 0.26% of 200,000 active; purified TNAP, CDP-star luminescence, 30 min;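 active = tissue-nonspecific alkaline phosphatase inhibition above about 50% at 20 µM in the single-dose screen, limit read from the data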;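 also: 0% = DMSO negative control and 100% = EDTA positive control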
TNAP inh hi DEA – blocks human TNAP under high phosphate acceptor concentration; P05186; purified TNAP, CDP-star luminescence, 1 M DEA; inhibition, % at 20 µM; 0.03% of 200,000 active; AID 1135;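 active = over 50% inhibition of tissue-nonspecific alkaline phosphatase at 20 µM in the single-dose screen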;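 also: plate controls were DMSO wells for no effect and EDTA-quenched wells as full inhibition for full effect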
* = called active by the depositor; . = no result given; ! = not active in a repeat. Only some compounds are listed: those with a hit (about 0.72% of all), similar ones and a draw of the others.

SMILES | TNAP act hi DEA | Arbovirus anti | PKD1 inh | TNAP inh noacc | TNAP inh hi DEA
C=CCn1c(SCc2c(C)noc2C)nnc1C1COc2ccccc2O1 (stereo not given) | 1 | 71* | 5 | -2 | -2
O=CNCC(=O)NCCc1ccc(Cl)cc1 | 1 | 37* | -6 | -5 | -3
CCCCc1nc(SCC(=O)Nc2ncccn2)n[nH]1 | 1 | 11 | -10 | 58* | 1
Cc1cc(C(=O)CSc2n[nH]c(-c3ccccc3F)n2)c(C)n1Cc1cccs1 | 1 | 20 | 5 | 91* | 2
CN1C(=O)C(CC(=O)NC2CCCCC2)SC1=Nc1ccccc1 (stereo not given) | 1.1 | 1 | -12 | -4 | -7
O=C(NN=C1CCCC1)C1COc2ccccc2O1 (stereo not given) | 1 | 1 | -1 | -3 | 0
O=C1NN(c2ccccc2)C(=O)/C1=C/c1ccc(-c2ccc(Cl)c(C(=O)O)c2)o1 | 0.8 | -25 | 5 | 19 | 20
Cc1ccc2c(c1)c1c(n2CC(O)Cn2nc(C)c(Br)c2C)CCCC1 (stereo not given) | 1 | -37 | 1 | -7 | -1
O=C(O)c1cccc(CSc2n[nH]c(-c3ccc(Cl)cc3Cl)n2)c1 | 1 | 14 | 3 | 96* | 4
Cc1ccc(S(=O)(=O)Oc2ccc(C(c3c(C)[nH][nH]c3=O)c3c(C)[nH][nH]c3=O)cc2)cc1 | 0.4 | 0 | 0 | -8 | 61*
COc1cccc(C2Nc3ccccc3C(=O)N2O)c1O (stereo not given) | 1 | -11 | 5 | 74* | 1
CCOC(=O)c1csc(NC(=O)CC2CCCC2)n1 | 1 | 30* | 1 | -5 | -4
O=C1c2ccccc2C(=O)N1CCCc1nc2ccccc2c(=O)n1CCCn1ccnc1 | 0.8 | 7 | -5 | 53* | 17
Cc1nn(CC(O)Cn2c3c(c4ccccc42)CCN(C)C3=O)c(C)c1Br (stereo not given) | 1.1 | 36* | 3 | -6 | -7
Cn1c(SCC(=O)N/N=C/C=C/c2ccco2)nc2ccccc21 | 1 | -1 | -9 | 0 | 2
Oc1[nH]c2ccccc2c1N=NC(=S)NCCc1ccccc1 | 0.8 | -14 | 1 | -60 | 15
O=C(CSc1ncn(-c2ccccc2)n1)Nc1nc2ccccc2s1 | 0.9 | 40* | -8 | -1 | 7
CCOC(=O)c1ccc(N2CCN(c3ccccc3F)CC2)c(NC(=O)Nc2ccccc2)c1 | 1.1 | 31* | -8 | -118 | -14
N#Cc1c(C(F)(F)F)cc(-c2ccccc2)[nH]c1=O | 1 | 22 | 4 | -8 | -2
COc1cc2[nH]c(=S)nc(NCc3ccccn3)c2cc1OC | 1 | -3 | 1 | -13 | -5
Cc1ccc(S(=O)(=O)/N=C(/Nc2ccc3[nH]c(=O)[nH]c3c2)c2ccc(F)cc2)cc1 | 1.1 | -4 | -2 | -8 | -6
CCOc1cc(/C=C2\CCC/C(=C\c3cc(Cl)c(O)c(OCC)c3)C2=O)cc(Cl)c1O | 0.5 | -40 | -4 | 49 | 53*
CCOC(=O)C1CCN(S(=O)(=O)c2ccc(NC(=O)OC)cc2)CC1 | 1 | 2 | -5 | -12 | -4
CCOC(=O)NN1C(=O)c2ccccc2NC1c1ccc(OC)cc1OC (stereo not given) | 1 | 1 | -4 | -8 | 1
COc1ccc(S(=O)(=O)N/N=C(/C)c2cccc(NC(=O)c3ccccc3Cl)c2)cc1 | 1.1 | 37* | 4 | -14 | -6
SMILES | TNAP act hi DEA | Arbovirus anti | PKD1 inh | TNAP inh noacc | TNAP inh hi DEA
C/C(=N\NC(=O)COc1ccc([N+](=O)[O-])cc1)C(C)(C)C | 1 | 81* | -1 | -2 | 2
Cc1cc(NC(=O)CSc2nnc(C)n2-c2ccccc2C)no1 | 1 | 13 | -4 | 5 | 0
c1ccc(Cn2ncc3c2ncn2c(-c4ccncc4)nnc32)cc1 | 1.1 | . | . | 24 | -6
COc1ccc(OC)c(C(=O)Cn2c3[n+](c4ccc(C(F)(F)F)cc42)CCCCC3)c1 | 1 | 0 | 3 | -5 | -1
N#C/C(=C\c1ccc(O)c(O)c1)C(=O)N1CCCC1 | 0.7 | -9 | 5 | 73* | 26
C/C(=C\c1ccc2c(c1)OCO2)C(=O)c1c(C)cc(C)[nH]c1=O | 1.1 | -5 | -4 | -8 | -5
C=CCNC(=O)c1onc(CSc2ccc(C(C)C)cc2)c1C(=O)O | 1 | 36* | -4 | -11 | -4
CCn1c(SCC(=O)NCC2CCCO2)nnc1-c1ccc(S(=O)(=O)N2CCN(C)CC2)cc1 (stereo not given) | 1 | 4 | -3 | -1 | 4
COc1ccc(NC(=O)C(=O)N/N=C/c2cc(C)n(-c3cccc(Cl)c3Cl)c2C)c(OC)c1 | 1.1 | 32* | -6 | -10 | -6
Cc1ccc(-c2cc(C(F)(F)F)c(C#N)c(=O)[nH]2)cc1 | 1 | 54* | 1 | -17 | -2
C/C(=N\Nc1ncc(Cl)cc1Cl)c1ccccn1 | 1 | -19 | 61* | 3 | 4
Nc1c(Cl)ncnc1N/N=C/c1ccc2ccccc2n1 | 0.5 | -25 | 2 | -22 | 54*
Cc1csc(SCC(=O)NCCc2ccc(Cl)cc2Cl)n1 | 1 | -21 | 1 | -1 | -3
CC(C)Cc1csc(NC(=O)c2ccccc2Cl)c1C(=O)O | 1.1 | 66* | -2 | -8 | -8
Cn1cccc1-c1cc(C(=O)O)[nH]n1 | 1 | 2 | . | 70* | 2
O=C(CCC(=O)OCc1ccc(Br)cc1)Nc1ccccc1 | 1 | 1 | 1 | -4 | -3
CCCCCNc1nc2ccccc2nc1NS(=O)(=O)c1cccs1 | 1 | 32* | -8 | -10 | -4
COC(=O)Nc1ccc(S(=O)(=O)N2CCC(C(=O)N(C)C3CCCCC3)CC2)cc1 | 1 | 30* | -8 | -9 | -1
COc1ccc(Cl)cc1NC(=O)c1cc(-c2ccccc2O)n[nH]1 | 1 | 70* | -12 | -28 | -1
O=C(COc1ccccc1)NNC(=O)COc1ccc([N+](=O)[O-])cc1 | 1 | -4 | 1 | -87 | -2
COc1ccc(OC)c(NC(=O)c2cc(-c3cc(Cl)ccc3O)n[nH]2)c1 | 1 | 22 | -9 | -94 | -1
O=C(c1ccccc1)c1cn[nH]c1-c1ccccc1O | 1 | 3 | -5 | 78* | 1
CCOC(=O)c1ccc(N2CCN(c3ccc(F)cc3)CC2)c(NC(=O)Nc2cccc(OC)c2)c1 | 1.1 | 2 | 1 | -16 | -8
CCOC(=O)c1c(CC(C)C)csc1NC(=O)C(C)C | 1 | -1 | 1 | -4 | 0
C/C(N)=C(/C#N)C(=O)CSc1n[nH]c(-c2ccccc2Br)n1 | 1 | 1 | -7 | 92* | 2
CCOC(=O)c1csc(NC(=O)CCSc2ccccc2)n1 | 1 | 5 | -5 | -12 | -4
O=C(O)CNC(=O)/C=C/c1ccc(Cl)cc1Cl | 1 | 3 | -4 | 60* | 1
O=C(CS(=O)(=O)Cc1ccccc1)Nc1nc2ccccc2s1 | 1 | 48* | -7 | -12 | -2

Screening results from PubChem BioAssay.
